# Screens from PubChem BioAssay.
# TRPC4 PAM: TRPC4 (mouse) allosteric potentiation; B-score at 10 µM; 310,000 tested, 0.42% active; AID 2227; HEK293 TRPC4beta/mu-opioid, DAMGO EC20, Fluo-4 Ca2+ flux; hits give high values;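 active = B-score of calcium response area above 5 SD of library B-scores, with initial fluorescence ratio within 5 SD of library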;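 also: B-score of integrated fluorescence ratio over time as area under calcium response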
# TRPC4 block: TRPC4 (mouse) channel inhibition. Q9QUQ5. HEK293 TRPC4beta/mu-opioid, DAMGO-evoked Fluo4 calcium flux; hits give low values. B-score at 10 µM. 300,000 tested, 0.39% active. AID 2247;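 active = B-score over 3 SD under the library average, no early fluorescence shift, positive overall ratio signal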
#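 System: stable TRPC4beta/mu-opioid receptor HEK293 cells; Dosing: single-point compound dosing; Measured by: Fluo4 Ca2+ flux fluorescence; Read-out basis: per-well B score of integrated baseline-normalized Fluo4 ratio.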
# TRPC6 inh: mouse TRPC6 channel inhibition; Q61143; HEK293-TRPC6, membrane potential dye, ACh-evoked depolarization; hits give low values; B-score at 10 µM; 310,000 tested, 1.1% active; AID 2553;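 active = B-score under library mean minus 3 SD, initial fluorescence not abnormally high, positive integrated signal ratio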;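 also: B-score derived from integrated fluorescence ratio over the kinetic read; more negative B-score means stronger inhibition of depolarization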
# TRPC4 agonist: TRPC4 (mouse) channel activation; HEK293 TRPC4beta/mu-opioid, Fluo4 calcium fluorescence; hits give high values; B-score at 10 µM; 310,000 tested, 0.49% active;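 active = B-score above 5 SD of library B-scores, and initial fluorescence ratio not above library mean plus 5 SD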;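 also: positive B-score marks a calcium rise read as TRPC4 activation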
#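 Material: TRPC4beta and mu-opioid receptor HEK293 stable cells | Incubation: 45 min room-temperature Fluo4 loading, 110 s read | Detection: Kinetic Fluo4 calcium fluorescence | Measure: Integrated baseline-normalised fluorescence ratio, converted to per-well B score | Benchmarks: Low control buffer alone, high control maximal DAMGO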
# TRPC6 act: activates the mouse TRPC6 cation channel; B-score at 10 µM; HEK293-TRPC6 membrane potential dye fluorescence; hits give high values; Q61143; 310,000 tested, 0.13% active;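 active = B-score of the integrated fluorescence ratio above library mean plus 3 SD, and starting fluorescence ratio within library mean plus 5 SD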;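 also: higher score means more depolarization so channel activation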
# Kir21 block: Kir2.1 (mouse) channel inhibition. HEK293-Kir2.1, FluxOR thallium flux fluorescence; hits give low values. B-score at 10 µM. 310,000 tested, 0.85% active;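 active = fluorescence ratio B-score at or below minus 3 SD of library scores, with starting-brightness B-score within 2 SD, cut at about -4.2 in these data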;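 also: channel flux triggered by added potassium and thallium sulfate stimulus; B-score of peak minus minimum fluorescence over baseline after thallium stimulus; more negative B-score means stronger Kir2.1 block with less thallium influx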
# TRPC4 sel inh 2: second check of whether TRPC6 inhibitors also affect mouse TRPC4; AID 2776; 920 tested, 42% active; HEK293 TRPC4/MOR, membrane potential dye fluorescence; channel activated by saturating DAMGO dose; inhibition, % at 10 µM; shares compounds with TRPC6 inh;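 active = compounds whose fluorescence signal differed from control wells by over 3 SD, either direction, in both duplicate plates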
# TRPC4 spec: mouse TRPC4 off-target activity of TRPC6 inhibitors; 920 tested, 61% active; shares compounds with TRPC6 inh; activity change, negative = inhibition, % at 10 µM; HEK293 TRPC4/mu-opioid, membrane potential fluorescence;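 active = rise or fall in signal beyond 3 SD of buffer-only wells in both replicate plates, either sign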;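 also: integrated kinetic ratio of fluorescence range over baseline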
# HEK293 MPD ctr 2-1: parental HEK293 nonspecific activity of TRPC6 inhibitors, second screen; shares compounds with TRPC6 inh; parental HEK293 membrane potential dye fluorescence; maximal acetylcholine challenge after compound addition; signal change vs control, % at 10 µM; 920 tested, 31% active; AID 2779;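 active = membrane potential signal moving either way by over 3 SD of the maximum-effect control, in both duplicate plates, meaning non-specific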
# HEK293 MPD ctr-1: counter-screen for TRPC6 inhibitors: effect in parental HEK293 cells; shares compounds with TRPC6 inh; parental HEK293 membrane potential dye fluorescence; membrane potential signal change, % at 10 µM; 920 tested, 60% active; AID 2780;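 active = membrane potential signal shifting up or down by more than 3 SD of buffer-only wells, on both duplicate plates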
# HEK293 MPD ctr-2: parental HEK293 nonspecific activity of TRPC6 modulators; shares compounds with TRPC6 inh; membrane potential dye fluorescence; membrane potential signal change, % at 10 µM; 2,400 tested, 51% active;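 active = membrane potential signal moves up or down beyond 5 SD from buffer-only wells, on both duplicate plates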
# HEK293 MPD ctr 2-2: second counter-screen for TRPC6 modulators: effect in parental HEK293 cells. shares compounds with TRPC6 inh. membrane potential dye fluorescence; after compound, maximal acetylcholine stimulation. inhibition, % at 10 µM. 2,400 tested, 14% active;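 active = membrane potential signal drops by more than 5 SD from the mean control signal, in both duplicate plates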;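 also: plate controls were acetylcholine ECmax control wells for no effect and buffer only wells for full effect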
# TRPC4/MOR mod: mouse TRPC4 off-target activity of TRPC6 modulators; shares compounds with TRPC6 inh; HEK293 TRPC4/mu-opioid, membrane potential fluorescence; percent change from control (negative = decrease, positive = increase), % at 10 µM; 2,400 tested, 69% active;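 active = membrane potential signal moved up or down beyond 5 SD of buffer control wells, in both duplicate plates, actives on both sides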;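 also: plate controls were assay buffer wells for no effect and DAMGO maximal-effect wells for full effect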
# TRPC4/MOR inh 2: second selectivity test of TRPC6 modulators against mouse TRPC4; shares compounds with TRPC6 inh; HEK293 TRPC4/mu-opioid, membrane potential dye fluorescence; stimulated with maximal-effect DAMGO; inhibition, % at 10 µM; 2,400 tested, 55% active; AID 488928;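 active = drop in membrane potential signal beyond 5 SD of the control wells in both duplicate plates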;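 also: TRPC4 counter screen for TRPC6 hits run under conditions tuned for TRPC6 not TRPC4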
# TRPC6 block conf: mouse TRPC6 inhibitor confirmation | shares compounds with TRPC6 inh | HEK293-TRPC6, membrane potential dye, ACh-evoked depolarization | inhibition, % at 10 µM | 3,300 tested, 43% active;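 active = fluorescence ratio falls more than 5 SD below the full-stimulation control mean, in both duplicate runs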;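 also: integrated fluorescence ratio of peak minus minimum over baseline after agonist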
# TRPC6 act conf: confirmation of mouse TRPC6 activators; shares compounds with TRPC6 inh; HEK293-TRPC6 membrane potential dye fluorescence, FDSS; activation, % at 10 µM; 2,800 tested, 11% active;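 active = ratio signal rise beyond 5 SD above unstimulated control wells' mean, seen in both duplicate runs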;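 also: plate controls were buffer EC0 wells for no effect and acetylcholine ECmax response for full effect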
# * hit, by the source's call; i = inactive; . = no result shown; ! = not active in a repeat. Only some compounds are listed: those with a hit (about 2.9% of all), similar ones and a draw of the others.
SMILES,TRPC4 PAM,TRPC4 block,TRPC6 inh,TRPC4 agonist,TRPC6 act,Kir21 block,HEK293 MPD ctr-2,HEK293 MPD ctr 2-2,TRPC4/MOR mod,TRPC4/MOR inh 2,TRPC6 block conf,TRPC6 act conf,others
Cc1nn2c(NCCCN(C)C)c3c(nc2c1-c1ccccc1)CCC3,i,i,-7.9*,i,i,-1.5,-167%*,i,-30%*,55%*,i,i,
COc1ccc(-c2nc(CN3CCC(C(=O)N4CCOCC4)CC3)c(C)o2)cc1OC,i,i,i,i,i,-0.2,.,.,.,.,.,.,
CCOC(=O)c1c(CSc2ccc(C)cc2)n(C)c2cc(Br)c(O)c(CN(C)C)c12,i,i,-5.9*,i,i,-1.6,i,i,i,64%*,47%*,i,
CN(Cc1cn(Cc2ccccc2)nc1-c1ccc2c(c1)OCO2)Cc1nccn1C,i,i,i,i,i,0.06,.,.,.,.,.,.,
COc1ccc(-c2noc(CN3CCCCC3c3nccn3C)n2)cc1 (stereo not drawn),i,i,i,i,i,0.48,.,.,.,.,.,.,
COc1cc(/C=C2\SC(=S)N(NS(=O)(=O)c3ccccc3)C2=O)ccc1O,i,i,i,i,15*,-1,490%*,74%*,64%*,i,i,57%*,
Cc1ccc(CNC(=O)C2CCC(CNS(=O)(=O)c3cccs3)CC2)cc1 (stereo not drawn),i,i,i,i,i,-0.77,.,.,.,.,.,.,
CC(C)(C)N(Cc1ccccc1)C(=O)c1ccc(Cl)cc1[N+](=O)[O-],i,i,-6.5*,i,i,-0.01,i,i,i,i,i,i,
COc1ccc(CNC2CCCc3ccccc32)c(OC)c1 (stereo not drawn),i,i,-6*,i,i,-1.9,218%*,i,53%*,63%*,64%*,.,
Cc1csc(NC(=O)CS(=O)(=O)Cc2ccccc2)n1,i,i,i,i,i,-1.1,.,.,.,.,.,.,
COc1ccc(C2CC(c3ccccc3)n3nc(NC(=O)c4cccs4)nc3N2)cc1 (stereo not drawn),i,i,i,i,i,-0.14,.,.,.,.,.,.,
CCNC(=O)COc1ccc(/C=C2\COc3ccccc3C2=O)cc1OC,i,i,i,i,i,-0.4,.,.,.,.,.,.,
COCCn1nnnc1C(c1cccc(OC)c1OC)N1CCN(C(=O)c2ccco2)CC1 (stereo not drawn),i,i,i,i,i,1.5,.,.,.,.,.,.,
Cc1ccc2nc(-c3ccncc3)cc(-c3ccccc3)c2c1,i,i,i,i,i,0.43,.,.,.,.,.,.,
Nc1[nH]nc2nc(NCc3ccccc3)c3c(c12)CCN(Cc1ccccc1)C3,i,i,-5.4*,i,i,-0.01,i,i,-16%*,49%*,42%*,i,
Oc1ccc(N=Nc2ccc(Br)cc2)c(O)c1,i,i,-5.3*,i,i,3.5,i,i,i,i,i,i,
OCCC1CN(Cc2ccc(F)cc2)CCN1CCc1ccccc1 (stereo not drawn),i,i,i,i,i,-0.26,.,.,.,.,.,.,
COc1ccc(NCc2nnc(SCC(=O)Nc3cccc(C)c3)o2)cc1,i,i,-6.3*,i,i,-0.45,i,i,i,i,i,i,
COc1ccc(OC)c(-n2nnnc2SCC(=O)Nc2ccccc2N2CCOCC2)c1,i,i,i,i,i,-1.6,.,.,.,.,.,.,
Cc1ccc2ccc3cccnc3c2n1,i,i,-5.8*,i,i,0.92,-248%*,i,-36%*,i,44%*,i,
Cn1c(-c2c(N)n(CCc3ccccc3)c3nc4ccccc4nc23)nc2ccccc21,i,-6*,-5.7*,i,i,0.07,264%*,i,56%*,80%*,i,i,
Cc1cc2c3c([nH]c2cc1S(=O)(=O)NCCCOC(C)C)CC(C)(C)CC3=O,i,i,i,i,i,3.5,.,.,.,.,.,.,
Cc1c(NC(=O)C(C)Oc2ccc(Br)cc2Cl)c(=O)n(-c2ccccc2)n1C (stereo not drawn),i,i,i,i,i,0.42,.,.,.,.,.,.,
Cc1ccc(S(=O)(=O)NNc2nc3ccccc3nc2C(F)(F)F)cc1,i,i,-7*,i,i,-0.06,.,.,.,.,i,i,TRPC4 sel inh 2=i;TRPC4 spec=i;HEK293 MPD ctr 2-1=i;HEK293 MPD ctr-1=i
Cc1cccc(-n2nnnc2SCC(=O)Nc2ccc(N3CCN(C)CC3)cc2)c1,i,i,-5.7*,i,i,-1.4,i,i,i,54%*,i,i,
